From ChEMBL document CHEMBL5696442, “Discovery of type II inhibitors of TGFβ-activated kinase 1 (TAK1) and mitogen-activated protein kinase kinase kinase kinase 2 (MAP4K2)” (J Med Chem, 2015)

Tests used:
Type in all cases: cell-based
[1] = biological target: RAC-gamma serine/threonine-protein kinase (Homo sapiens) (UniProt Q9Y243); experiment: Inhibition of AKT3 ATP Loop labeling site in human A-375 cells at 0.05 uM by KiNativ Profiling analysis relative to control
[2] = biological target: Ribosomal protein S6 kinase alpha-3 (Homo sapiens) (UniProt P51812); experiment: Inhibition of RSK2 domain2 Protein Kinase Domain in human A-375 cells at 0.05 uM by KiNativ Profiling analysis relative to control
[3] = biological target: Cyclin-dependent kinase 18 (Homo sapiens) (UniProt Q07002); experiment: Inhibition of PCTAIRE3 Lys1 labeling site harbouring SKLTENLVALKEIRLEHEEGAPCTAIR in human A-375 cells at 0.5 uM by KiNativ Profiling analysis relative to control
Summary of the method: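 Live A375 melanoma cells were treated with compound at 5 or 0.5 μM, then lysed. Lysates were labeled with a lysine-reactive ATP or ADP-biotin probe. Read-out was the compound's protection of kinase labeling sites from probe labeling (KiNativ).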

[4] = biological target: T1, Serine/threonine-protein kinase NLK (Homo sapiens) (UniProt Q9UBE8); experiment: Inhibition of NLK Lys2 labeling site in human A-375 cells at 0.05 uM by KiNativ Profiling analysis relative to control
T1 sequence (whole entry): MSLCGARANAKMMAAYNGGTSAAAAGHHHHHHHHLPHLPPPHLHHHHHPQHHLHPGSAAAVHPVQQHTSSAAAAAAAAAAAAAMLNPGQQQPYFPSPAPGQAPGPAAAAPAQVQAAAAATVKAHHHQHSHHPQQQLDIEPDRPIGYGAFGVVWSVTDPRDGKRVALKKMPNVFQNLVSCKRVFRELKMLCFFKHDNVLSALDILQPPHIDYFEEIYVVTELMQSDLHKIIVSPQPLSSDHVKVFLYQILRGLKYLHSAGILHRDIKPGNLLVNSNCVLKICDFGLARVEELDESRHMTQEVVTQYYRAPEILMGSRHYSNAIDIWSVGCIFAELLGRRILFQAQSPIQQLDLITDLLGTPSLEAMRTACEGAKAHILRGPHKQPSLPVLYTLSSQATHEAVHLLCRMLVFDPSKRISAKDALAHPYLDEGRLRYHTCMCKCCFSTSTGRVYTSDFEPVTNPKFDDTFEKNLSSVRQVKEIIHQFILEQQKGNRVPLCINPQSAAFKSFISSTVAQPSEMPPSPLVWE

[5] = biological target: Interleukin-1 receptor-associated kinase 1 (Homo sapiens) (UniProt P51617); experiment: Inhibition of IRAK1 Lys2 labeling site in human A-375 cells at 0.05 uM by KiNativ Profiling analysis relative to control
[6] = biological target: T2, Mitogen-activated protein kinase kinase kinase 3 (Homo sapiens) (UniProt Q99759); experiment: Inhibition of MAP3K3 Lys1 labeling site in human A-375 cells at 5 uM by KiNativ Profiling analysis relative to control
T2 sequence (whole entry): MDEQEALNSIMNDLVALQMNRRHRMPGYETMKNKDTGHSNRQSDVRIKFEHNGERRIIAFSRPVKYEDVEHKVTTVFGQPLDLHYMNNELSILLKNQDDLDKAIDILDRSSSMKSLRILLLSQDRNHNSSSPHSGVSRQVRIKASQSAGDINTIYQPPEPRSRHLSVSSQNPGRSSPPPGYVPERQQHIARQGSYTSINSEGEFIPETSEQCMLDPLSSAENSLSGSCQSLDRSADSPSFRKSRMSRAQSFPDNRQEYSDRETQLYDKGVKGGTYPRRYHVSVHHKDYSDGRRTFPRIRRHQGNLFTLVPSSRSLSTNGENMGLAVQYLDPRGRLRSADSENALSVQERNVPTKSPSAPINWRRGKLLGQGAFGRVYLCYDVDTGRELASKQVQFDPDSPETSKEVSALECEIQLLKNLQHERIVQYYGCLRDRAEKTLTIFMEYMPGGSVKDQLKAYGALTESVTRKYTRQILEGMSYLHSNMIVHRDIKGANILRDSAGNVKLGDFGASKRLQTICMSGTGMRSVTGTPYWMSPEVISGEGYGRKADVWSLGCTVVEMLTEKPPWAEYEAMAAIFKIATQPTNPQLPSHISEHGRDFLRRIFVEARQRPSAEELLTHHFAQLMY

[7] = biological target: T1, Serine/threonine-protein kinase NLK (Homo sapiens); experiment: Inhibition of NLK Lys2 labeling site in human A-375 cells at 0.5 uM by KiNativ Profiling analysis relative to control
[8] = biological target: Receptor tyrosine-protein kinase erbB-3 (Homo sapiens) (UniProt P21860); experiment: Inhibition of HER3/ErbB3 ACT labeling site in human A-375 cells at 0.05 uM by KiNativ Profiling analysis relative to control
[9] = biological target: T3, Kinase suppressor of Ras 1 (Homo sapiens) (UniProt Q8IVT5); experiment: Inhibition of KSR1 ACT labeling site harbouring SKNVFYDNGK in human A-375 cells at 0.5 uM by KiNativ Profiling analysis relative to control
T3 sequence (whole entry): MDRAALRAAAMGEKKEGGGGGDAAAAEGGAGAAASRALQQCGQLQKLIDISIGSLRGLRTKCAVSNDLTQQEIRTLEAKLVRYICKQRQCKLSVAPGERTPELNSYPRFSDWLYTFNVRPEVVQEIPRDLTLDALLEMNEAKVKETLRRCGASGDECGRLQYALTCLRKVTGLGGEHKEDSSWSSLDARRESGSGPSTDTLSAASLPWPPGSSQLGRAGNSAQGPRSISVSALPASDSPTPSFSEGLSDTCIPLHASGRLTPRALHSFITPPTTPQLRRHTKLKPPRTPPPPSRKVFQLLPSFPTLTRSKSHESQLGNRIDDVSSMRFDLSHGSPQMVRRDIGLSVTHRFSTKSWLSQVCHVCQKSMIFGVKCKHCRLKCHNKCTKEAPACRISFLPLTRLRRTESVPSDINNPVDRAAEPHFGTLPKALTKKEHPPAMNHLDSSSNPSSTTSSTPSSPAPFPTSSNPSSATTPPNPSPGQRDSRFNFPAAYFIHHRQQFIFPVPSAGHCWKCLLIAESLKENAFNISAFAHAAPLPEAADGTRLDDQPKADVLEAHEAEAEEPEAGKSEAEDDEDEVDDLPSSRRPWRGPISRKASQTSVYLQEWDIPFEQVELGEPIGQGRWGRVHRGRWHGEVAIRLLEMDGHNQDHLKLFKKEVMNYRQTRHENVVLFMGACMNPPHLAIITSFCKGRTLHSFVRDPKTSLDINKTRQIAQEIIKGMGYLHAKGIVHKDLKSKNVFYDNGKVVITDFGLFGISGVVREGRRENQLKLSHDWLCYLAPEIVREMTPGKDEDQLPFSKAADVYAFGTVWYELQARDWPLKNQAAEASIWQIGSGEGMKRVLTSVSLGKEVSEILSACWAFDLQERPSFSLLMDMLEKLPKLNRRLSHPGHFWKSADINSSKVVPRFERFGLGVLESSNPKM

Ribosomal protein S6 kinase alpha-3 (Homo sapiens), sequence (P51812 whole entry, the tested form may be a part): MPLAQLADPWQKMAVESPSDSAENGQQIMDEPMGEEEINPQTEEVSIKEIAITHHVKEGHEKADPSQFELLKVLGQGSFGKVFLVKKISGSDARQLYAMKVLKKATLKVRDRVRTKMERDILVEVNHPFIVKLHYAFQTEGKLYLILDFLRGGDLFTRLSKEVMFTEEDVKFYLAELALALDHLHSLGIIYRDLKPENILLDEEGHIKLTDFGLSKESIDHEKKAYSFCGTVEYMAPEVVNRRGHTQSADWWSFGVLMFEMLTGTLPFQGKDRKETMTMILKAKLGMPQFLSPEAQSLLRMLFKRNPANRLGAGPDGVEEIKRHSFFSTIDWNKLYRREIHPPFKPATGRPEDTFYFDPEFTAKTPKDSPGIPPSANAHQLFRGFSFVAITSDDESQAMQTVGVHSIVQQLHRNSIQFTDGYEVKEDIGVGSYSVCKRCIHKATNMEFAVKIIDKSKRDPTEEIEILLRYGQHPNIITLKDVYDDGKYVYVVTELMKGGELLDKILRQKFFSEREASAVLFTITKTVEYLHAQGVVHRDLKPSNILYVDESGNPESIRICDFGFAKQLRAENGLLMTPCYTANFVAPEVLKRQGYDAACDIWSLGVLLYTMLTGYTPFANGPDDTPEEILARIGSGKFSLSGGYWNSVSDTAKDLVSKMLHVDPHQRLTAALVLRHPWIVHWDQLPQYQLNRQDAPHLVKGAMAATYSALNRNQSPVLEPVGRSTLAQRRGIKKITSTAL
Cyclin-dependent kinase 18 (Homo sapiens), sequence (Q07002 whole entry): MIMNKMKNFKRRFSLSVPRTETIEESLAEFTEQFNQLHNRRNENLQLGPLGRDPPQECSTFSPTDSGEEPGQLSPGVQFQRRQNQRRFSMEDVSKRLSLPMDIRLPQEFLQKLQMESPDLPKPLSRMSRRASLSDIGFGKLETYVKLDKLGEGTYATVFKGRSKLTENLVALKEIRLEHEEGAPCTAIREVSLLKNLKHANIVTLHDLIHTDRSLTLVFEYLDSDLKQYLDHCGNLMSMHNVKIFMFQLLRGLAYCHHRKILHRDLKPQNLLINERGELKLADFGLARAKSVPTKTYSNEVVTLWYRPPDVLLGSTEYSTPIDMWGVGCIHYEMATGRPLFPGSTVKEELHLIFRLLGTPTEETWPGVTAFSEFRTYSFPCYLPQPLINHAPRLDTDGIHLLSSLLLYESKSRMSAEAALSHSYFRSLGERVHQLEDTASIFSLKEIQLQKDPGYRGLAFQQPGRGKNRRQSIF
RAC-gamma serine/threonine-protein kinase (Homo sapiens), sequence (Q9Y243 whole entry, the tested form may be a part): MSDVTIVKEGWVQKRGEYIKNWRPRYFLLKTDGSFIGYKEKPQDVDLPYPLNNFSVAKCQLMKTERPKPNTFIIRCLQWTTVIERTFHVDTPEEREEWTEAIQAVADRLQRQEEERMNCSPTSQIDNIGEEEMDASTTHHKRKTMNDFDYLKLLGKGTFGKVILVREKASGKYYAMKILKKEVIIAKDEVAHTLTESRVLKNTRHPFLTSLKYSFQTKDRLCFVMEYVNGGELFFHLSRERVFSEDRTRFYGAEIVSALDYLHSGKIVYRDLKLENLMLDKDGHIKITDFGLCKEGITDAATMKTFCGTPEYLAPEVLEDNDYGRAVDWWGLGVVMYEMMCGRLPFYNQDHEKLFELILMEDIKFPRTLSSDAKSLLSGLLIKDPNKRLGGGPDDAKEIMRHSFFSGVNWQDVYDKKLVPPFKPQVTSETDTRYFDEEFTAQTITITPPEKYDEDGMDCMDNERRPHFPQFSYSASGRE
Interleukin-1 receptor-associated kinase 1 (Homo sapiens), sequence (P51617 whole entry, looked up): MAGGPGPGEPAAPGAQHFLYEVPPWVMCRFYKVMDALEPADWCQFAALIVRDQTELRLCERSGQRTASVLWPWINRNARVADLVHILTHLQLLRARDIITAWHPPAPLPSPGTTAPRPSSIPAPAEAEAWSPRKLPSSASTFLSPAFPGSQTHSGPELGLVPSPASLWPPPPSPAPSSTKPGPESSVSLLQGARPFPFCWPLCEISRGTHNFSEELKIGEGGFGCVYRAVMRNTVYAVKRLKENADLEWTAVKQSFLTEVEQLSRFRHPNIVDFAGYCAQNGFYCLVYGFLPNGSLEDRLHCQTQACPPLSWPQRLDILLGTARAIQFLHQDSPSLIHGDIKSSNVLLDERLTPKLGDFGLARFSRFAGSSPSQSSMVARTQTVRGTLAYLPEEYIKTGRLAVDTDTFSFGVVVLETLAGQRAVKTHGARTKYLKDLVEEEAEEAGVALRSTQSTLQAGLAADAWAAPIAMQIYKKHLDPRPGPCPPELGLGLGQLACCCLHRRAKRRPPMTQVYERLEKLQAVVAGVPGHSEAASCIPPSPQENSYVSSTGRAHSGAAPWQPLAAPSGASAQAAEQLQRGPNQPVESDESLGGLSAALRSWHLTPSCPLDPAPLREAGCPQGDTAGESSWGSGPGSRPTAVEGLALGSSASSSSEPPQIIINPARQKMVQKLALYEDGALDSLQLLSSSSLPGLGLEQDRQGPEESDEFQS
Receptor tyrosine-protein kinase erbB-3 (Homo sapiens), sequence (P21860 whole entry): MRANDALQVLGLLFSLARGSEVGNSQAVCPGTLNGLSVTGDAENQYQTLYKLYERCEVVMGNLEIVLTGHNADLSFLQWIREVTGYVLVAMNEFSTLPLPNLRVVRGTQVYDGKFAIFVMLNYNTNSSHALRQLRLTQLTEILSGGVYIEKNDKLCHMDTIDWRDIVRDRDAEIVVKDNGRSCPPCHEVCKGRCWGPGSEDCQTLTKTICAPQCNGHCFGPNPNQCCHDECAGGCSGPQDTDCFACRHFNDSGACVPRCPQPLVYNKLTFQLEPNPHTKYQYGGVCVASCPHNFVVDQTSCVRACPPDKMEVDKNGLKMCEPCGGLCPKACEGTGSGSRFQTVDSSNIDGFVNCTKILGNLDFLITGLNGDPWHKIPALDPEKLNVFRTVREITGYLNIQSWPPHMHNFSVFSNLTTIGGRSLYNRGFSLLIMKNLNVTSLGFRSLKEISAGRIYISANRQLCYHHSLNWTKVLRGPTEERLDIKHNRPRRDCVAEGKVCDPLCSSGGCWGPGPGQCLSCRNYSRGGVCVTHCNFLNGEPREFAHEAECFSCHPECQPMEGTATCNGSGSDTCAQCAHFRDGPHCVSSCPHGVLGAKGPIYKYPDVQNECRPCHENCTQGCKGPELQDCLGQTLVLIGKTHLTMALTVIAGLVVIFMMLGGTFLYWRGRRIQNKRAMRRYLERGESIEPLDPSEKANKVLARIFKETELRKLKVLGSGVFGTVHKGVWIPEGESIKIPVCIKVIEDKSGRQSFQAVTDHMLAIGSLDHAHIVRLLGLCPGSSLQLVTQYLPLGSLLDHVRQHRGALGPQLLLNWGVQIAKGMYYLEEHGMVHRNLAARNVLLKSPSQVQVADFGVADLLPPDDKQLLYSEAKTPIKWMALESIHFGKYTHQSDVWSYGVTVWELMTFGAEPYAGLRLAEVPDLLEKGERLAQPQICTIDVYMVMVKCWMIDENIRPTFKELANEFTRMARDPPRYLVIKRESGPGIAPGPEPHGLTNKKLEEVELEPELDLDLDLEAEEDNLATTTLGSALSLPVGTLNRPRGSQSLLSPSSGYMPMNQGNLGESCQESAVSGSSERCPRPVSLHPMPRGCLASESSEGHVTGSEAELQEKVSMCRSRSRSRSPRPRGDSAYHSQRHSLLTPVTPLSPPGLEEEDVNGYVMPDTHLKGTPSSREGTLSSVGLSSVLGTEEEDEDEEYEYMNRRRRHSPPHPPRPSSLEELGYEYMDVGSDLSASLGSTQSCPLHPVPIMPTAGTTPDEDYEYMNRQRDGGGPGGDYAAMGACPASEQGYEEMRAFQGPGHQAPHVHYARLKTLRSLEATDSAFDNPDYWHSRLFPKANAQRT

Structure (SMILES)	inhibition [1] [%]	inhibition [2] [%]	inhibition [3] [%]	inhibition [4] [%]	inhibition [5] [%]	inhibition [6] [%]	inhibition [7] [%]	inhibition [8] [%]	inhibition [9] [%]
CCN1CCN(Cc2ccc(NC(=O)c3ccc(C)c(Oc4ccnc5[nH]ccc45)c3)cc2C(F)(F)F)CC1	-3.9	3.1	6.9	-5.6	14.2	77.1	3.1	4.1	8.5
CCN1CCN(Cc2ccc(NC(=O)c3ccc(C)c(/C=C/c4cnc5[nH]ccc5c4OC)c3)cc2C(F)(F)F)CC1	20.9	-9.9	2.4	13.8	-9.4	80.4	27.3	11.2	16.8
